Measurements as given in PubChem BioAssay.

Test: yeast TOR pathway reporter LAP4-GFP change – cell-based, cherry picks, flow cytometry, mother/daughter gates, confirmation (AID 2271);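 note: ratio of sample to DMSO plate mean so 100% equals DMSO level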
Settings: S. cerevisiae LAP4-GFP strain, 3 h, measured here: daughter cell gate response, at 10 µM, stronger effect = higher value, 100 means same as DMSO control
Procedure, shortened: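 Material: Alexa 633-stained baker's yeast GFP-fusion strain; Compound dosing: single test-compound dose, 10 µM final; Incubation: 30 °C, 3 h compound incubation, rotating; Detection: HT flow cytometry, GFP fluorescence channel; Control set: positive rapamycin (400 ng/mL), negative DMSO.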

Going from `CSc1nc2ccc(S(=O)(=O)N3CCCC3)cc2s1` to `COc1ccc(C2CC(c3cccs3)=NN2S(=O)(=O)c2ccc(C)cc2)cc1` (stereo not given), the GFP response relative to DMSO falls from 128% to 105%.

Compared with `O=C1c2cccc3c([N+](=O)[O-])ccc(c23)C(=O)N1CCc1ccccn1`, `CCOC(=O)c1sc(NC(=O)CN2C(=O)c3cccc4cccc(c34)C2=O)nc1C` is lower in GFP response relative to DMSO: 157% for the first, 86.4% for the second.

Compared with `COc1ccc(N=Cc2nc(-c3ccccc3)oc2OC(=O)c2ccccc2)cc1`, `Cc1cc(NC(=O)c2cc3ccccc3o2)ccc1NC(=O)c1ccccc1` is lower in GFP response relative to DMSO: 104% for the first, 94.4% for the second.

Going from `CS(=O)(=O)Nc1ccc(C2=NN(S(C)(=O)=O)C(c3ccccc3)C2)cc1` (stereo not given) to `Nc1cccnc1S(=O)(=O)c1ccccc1`, the GFP response relative to DMSO falls from 138% to 94.1%.

Going from `Nc1cccc(C(=O)Nc2ccccc2Cl)c1` to `N/C(Cc1ccc(Cl)cc1Cl)=N\OC(=O)c1ccccc1`, the GFP response relative to DMSO rises from 97.6% to 145%.

First: CCN(CC)c1ccc(/C=C/c2cccc[n+]2C)c(OC)c1
Second: COc1ccc(C(=O)Nc2cccc(C)c2)cc1
The GFP response relative to DMSO of the first is higher: 113% for the first, 108% for the second.

Compared with `O=C(N/N=C/c1cccc(Oc2ccccc2)c1)c1ccncc1`, `COc1cc(NC(=O)c2c(OC)cccc2OC)ccc1NC(=O)c1cc2ccccc2o1` is higher in GFP response relative to DMSO: 99% for the first, 104% for the second.

Going from `CCC(=O)N/C(N)=N/c1nc2ccccc2o1` to `Clc1cccc(Cn2ncc3ccccc32)c1`, the GFP response relative to DMSO falls from 106% to 102%.

First: Cc1cccc2nc(-c3cccnc3)c(NCCC(C)C)n12
Second: CCOc1ccc(C(Nc2cccnc2)c2cc(Cl)c3cccnc3c2O)cc1 (stereo not given)
The GFP response relative to DMSO of the first is lower: 89.5% for the first, 144% for the second.

First: O=C1ON=C(c2ccccc2)/C1=C/c1ccco1
Second: Cc1ccccc1NC(=O)CC1SC(=O)N(c2ccccc2)C1=O (stereo not given)
The GFP response relative to DMSO of the first is higher: 137% for the first, 127% for the second.
